Test [1] relates to HaCaT. Briefly: Induction of necrosis in human HaCaT cells after 12 hrs by electron microscopy. The test is classed as functional, cell-based.
Test [2] relates to HaCaT. Briefly: Induction of apoptosis in human HaCaT cells assessed as late phase apoptotic/necrotic cells at 446 uM after 9 hrs by AnnexinV-FITC/propidium iodide based FACS flow cytometry. The test is classed as functional. The procedure, abridged:
(§1)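 HaCaT cells at 10^6 cells/ml were attached overnight and exposed to vehicle, 111.6, 223.2 or 446 µM for 9 h. Cells were then trypsinized, washed in ice-cold PBS and stained with Annexin V-FITC/PI. FACScan analysis used FL1/FL2, 10,000 events per sample, scatter gating, and quadrants set with single-stain controls. Runs were in triplicate and results are means of two experiments.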

Test [3] relates to HaCaT. The test is described as follows: Cytotoxicity against human HaCaT cells assessed as cell viability after 6 hrs by MTT assay. The test is classed as functional. The note with it: read-out: LD50 (the source's name). The procedure, abridged:
(§2)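 Cells were plated at 10,000/well, attached overnight, and exposed 6 or 24 h to eight drug concentrations with six in-plate replicates (DMSO <1%). MTT (0.5 mg/ml in PBS) was added for 2 h at 37 °C, then dissolved in 90% isopropanol/10% DMSO, and A590 was read. Values were corrected against untreated controls. LD₅₀ is reported as mean ± S.E.M., n = 3.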
For orientation: Tetrazolium assays rely on reduction of a dye to a coloured formazan, in cell work by metabolically active cells.

In test [4] the test system is HaCaT. The test is described as follows: Induction of apoptosis in human HaCaT cells assessed as viable cells at 446 uM after 12 hrs by MTT assay.
In another test the test system is THP-1. The test is described as follows: Growth inhibition of human THP1 cells after 72 hrs by Cell Titer 96 aqueous one solution assay. It is filed as functional. The gist of the method:
(§3)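 Cells were grown in RPMI with 10% FBS, 2 mM L-glutamine and penicillin/streptomycin. They were seeded at 10,000 cells/well in round-bottom plates and exposed to compounds for 72 h (eight concentrations, six replicates). Cell Titer 96 AQueous One reagent was then added for 3 h at 37 °C and absorbance was read at 492 nm. Values are means, n = 6.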

For the next test, the system named is U-937. The test is described as follows: Growth inhibition of human U937 cells after 72 hrs by Cell Titer 96 aqueous one solution assay. It is filed as functional. The procedure, abridged: as §3
Test [5] relates to HaCaT. The test is described as follows: Induction of apoptosis in human HaCaT cells assessed as early phase apoptotic cells at 446 uM after 9 hrs by AnnexinV-FITC/propidium iodide based FACS flow cytometry. It is filed as functional. The gist of the method:
as §1

A short description of test [6]: Cytotoxicity against HPV-16 transformed human CCD-1106 cells assessed as LDH release after 24 hrs by CYTOX-96 assay. It is filed as functional. The note with it: CCD-1106, 24 h, read-out: LD50 (the source's name). The gist of the method: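 LDH release was read with the CytoTox 96 kit following the kit protocol after 6 or 24 h drug exposure. Cells were seeded at 10,000/well and attached overnight. Eight concentrations were run with six in-plate replicates; DMSO was <1% in all wells, with medium-only blanks. LD₅₀ is reported as mean ± S.E.M., n = 6. CCD-1106 were grown in supplemented keratinocyte SFM; HaCaT in DMEM/10% FBS.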
A general note: LDH in the medium is a marker of cell lysis.

Test [7] has as its system HaCaT. Briefly: Cytotoxicity against human HaCaT cells assessed as cell viability after 24 hrs by MTT assay. The note with it: read-out: LD50 (the source's name). The test is classed as functional. The gist of the method: as §2
In test [8] the test system is HaCaT. The test is described as follows: Induction of apoptosis in human HaCaT cells after 12 hrs by electron microscopy. It is filed as functional, cell-based.
Test [9] is described as follows: Growth inhibition of HPV-16 transformed human CCD-1106 cells after 72 hrs by MTT assay. It is filed as functional. The note with it: CCD-1106, 72 h. The procedure, abridged: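 Cells were seeded at 10,000 cells/well in keratinocyte serum-free medium with L-glutamine, bovine pituitary extract and EGF, at 37 °C under 5% CO2, and attached overnight. Eight drug concentrations were run with six in-plate replicates, DMSO <1%, for 72 h. MTT (0.5 mg/ml) was added for 2 h, formazan was dissolved in 90% isopropanol/10% DMSO and A590 was read. Growth is expressed relative to the untreated control.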

Active and inactive are the calls of the source. The rule behind the calls is not given here.

The term viability denotes a per cent measure of how many cells are alive, often set against a control. As for `CCOc1cc(/C=N\Nc2nc3c(c(=O)n(C)c(=O)n3C)n2Cc2ccccc2)ccc1O`, the outcome in the test on HaCaT [1] was inactive. Further, the Activity is listed as 15% in the test on HaCaT [2] and 24% with HaCaT [5]. Also, the results for the CC50 (in the test with HaCaT [3]; in [6]; with HaCaT [7]) were 440 µM, greater than 446 µM and 446 µM, respectively. Besides, in the test on HaCaT [4], the viability at 446 µM worked out at 62%. Further, the “growth inhibition (GI)” value in the test on THP-1 and with U-937 was “Dose-dependent effect” in each case. Also, the GI50 in the test with THP-1 (THP-1, 72 h) is 36 µM; in the test on U-937 (U-937, 72 h), 46 µM; in [9] (read-out: GI50) it was 2.69 µM; in test [9] (read-out: pGI50 (converted)) it was 2.69 µM. Further, in the test with HaCaT [8], the result was Active.
